Tests used:
MOLM-13 [1] = test: Antiproliferative activity against human MOLM13 cells after 72 hrs by WST-1 assay; type: functional; settings: MOLM-13, 72 h
Method in brief: (§1)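 Cells kept in RPMI1640 with 10% heat-inactivated FBS, 1% penicillin and 1% streptomycin, seeded in 96-well plates and exposed to test compounds for 72 h. Viability read with WST-1 reagent. GI50 is the mean ± SEM of three experiments.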

Liver microsomes = test: Metabolic stability in human liver microsomes assessed as intrinsic clearance; type: ADME, Microsome
Method in brief: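 Pooled human liver microsomes (0.2 mg protein/mL) with test compound at 0.1 or 1 μmol/L, 5 mmol/L NADPH, 100 mmol/L phosphate buffer pH 7.4, 6 mmol/L MgCl2 and 0.1 mmol/L EDTA. Cosolvent was DMSO (0.01 or 0.001 vol%) or methanol (1 vol%). Incubated at 37 °C for a fixed time, n = 1 or 2. Stopped with CH3CN containing internal standard and analysed by LC-MS or LC-MS/MS. Intrinsic clearance calculated from percent remaining.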

[2] = target: T1, Receptor-type tyrosine-protein kinase FLT3 (Homo sapiens, UniProt P36888); test: Inhibition of GST-tagged FLT3 by ELISA
T1 sequence (P36888 whole entry): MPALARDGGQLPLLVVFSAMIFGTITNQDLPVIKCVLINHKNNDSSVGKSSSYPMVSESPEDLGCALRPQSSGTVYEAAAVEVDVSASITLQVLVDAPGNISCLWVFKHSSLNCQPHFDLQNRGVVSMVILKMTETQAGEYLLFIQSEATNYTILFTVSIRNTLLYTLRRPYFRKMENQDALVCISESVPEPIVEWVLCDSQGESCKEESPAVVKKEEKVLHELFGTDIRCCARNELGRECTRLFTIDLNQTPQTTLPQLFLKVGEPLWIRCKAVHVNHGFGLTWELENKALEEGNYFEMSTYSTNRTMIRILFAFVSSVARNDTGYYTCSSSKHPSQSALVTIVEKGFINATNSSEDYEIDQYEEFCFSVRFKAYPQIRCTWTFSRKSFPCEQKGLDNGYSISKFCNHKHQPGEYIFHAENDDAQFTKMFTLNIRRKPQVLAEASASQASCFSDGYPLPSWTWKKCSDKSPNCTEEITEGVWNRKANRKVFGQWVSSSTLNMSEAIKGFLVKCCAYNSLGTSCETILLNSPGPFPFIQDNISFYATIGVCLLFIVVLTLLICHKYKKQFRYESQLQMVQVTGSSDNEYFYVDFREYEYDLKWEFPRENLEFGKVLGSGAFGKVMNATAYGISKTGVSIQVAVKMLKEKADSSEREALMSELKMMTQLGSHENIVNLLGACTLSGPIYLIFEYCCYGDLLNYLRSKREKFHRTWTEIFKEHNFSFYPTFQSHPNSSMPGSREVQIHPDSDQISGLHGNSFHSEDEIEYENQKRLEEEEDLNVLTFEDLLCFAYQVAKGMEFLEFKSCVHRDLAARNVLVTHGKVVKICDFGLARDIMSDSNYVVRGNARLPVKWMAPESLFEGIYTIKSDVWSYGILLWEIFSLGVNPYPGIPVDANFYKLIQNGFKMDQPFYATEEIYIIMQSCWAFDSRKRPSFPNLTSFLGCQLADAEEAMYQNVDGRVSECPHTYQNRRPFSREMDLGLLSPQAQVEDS

[3] = Antiproliferative activity against human HMC1 cells expressing FLT3-delta599 mutant after 72 hrs by WST-1 assay; type: functional; settings: HMC1, 72 h; method in brief: as §1
[4] = Antiproliferative activity against human HMC1 cells expressing FLT-D835Y mutant after 72 hrs by WST-1 assay; type: functional; settings: HMC1, 72 h; method in brief: as §1
[5] = Antiproliferative activity against human ML1 cells after 72 hrs by WST-1 assay; type: functional; settings: ML1, 72 h; method in brief: as §1
Mus musculus [6] = test: Toxicity to human MOLM13 cells xenografted SCID mouse assessed as mortality at 50 mg/kg, po bid after 5 days; type: organism-based, MOLM-13; set-up: dose 50 mg/kg, route oral; settings: in vivo, 120 h
Method in brief: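 MOLM-13 cells implanted subcutaneously in SCID mice. Compound given orally twice daily for 5 days at 50, 100 or 200 mg/kg, alongside an untreated control group. Mortality was scored per dose group, together with tumor volume as treated/control ratio and relative to day-0 volume.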

Mus musculus [7] = test: Toxicity to human MOLM13 cells xenografted SCID mouse assessed as body weight loss at 200 mg/kg, po bid after 5 days; type: organism-based, MOLM-13; set-up: dose 200 mg/kg, route oral; settings: in vivo, 120 h
Method in brief: (§2)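 SCID mice bearing subcutaneous MOLM-13 xenografts, 5 per group, dosed orally b.i.d. for 5 days. […] is the mean tumour volume ratio, treated to control. Regression is the mean tumour volume relative to the initial volume on day 0. Mortality and body weight were also recorded.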

MOLM-13 [8] = test: Antitumor activity against human MOLM13 cells xenografted in SCID mouse assessed as minimal tumor volume ratio at 50 mg/kg, po bid treated for 5 days measured after 7 days relative to control; type: functional; method in brief: as §2

Structure (SMILES)	GI50 (MOLM-13 [1]) [nM]	clearance (Liver microsomes) [mL/min/kg]	IC50 [2] [nM]	further results
CS(=O)(=O)CCNc1nc(NCCc2ccncc2)ncc1-c1nnc(C2CC2)o1	588	–	515	–
c1ccc(Nc2nc(NCCc3ccncc3)ncc2-c2nnc(C3CC3)o2)cc1	40	317	47	–
CCCNc1nc(NCCc2ccncc2)ncc1-c1nnc(CN2CCN(C)CC2)o1	19	81.7	–	GI50 [3]: 37 nM; GI50 [4]: 31 nM; GI50 [5]: > 10000 nM; Activity (Mus musculus [6]): Non-toxic; Activity (Mus musculus [7]): Non-toxic
c1ccc(Nc2nc(NCCc3ccncn3)ncc2-c2nnc(C3CC3)o2)cc1	775	73.3	–	–
CC(C)Nc1nc(NCCc2ccncc2)ncc1-c1nnc(CN2CCNCC2)o1	49	25	–	–
CCNc1nc(NCCc2ccncc2)ncc1-c1nnc(CN2CCN(C)CC2)o1	102	45	–	GI50 [3]: 114 nM; GI50 [4]: 63 nM; GI50 [5]: > 10000 nM; T/C (MOLM-13 [8]): 0.24; Activity (Mus musculus [6]): Non-toxic; Activity (Mus musculus [7]): Non-toxic
Oc1cc(CCNc2ncc(-c3nnc(C4CC4)o3)c(Nc3ccccc3)n2)ccn1	113	41.7	–	–
CCCNc1nc(NCCc2ccncc2)ncc1-c1nnc(CN2CCN(C(C)=O)CC2)o1	66	137	–	–

More lines, main results first:

GI50 (MOLM-13 [1]) [nM]	clearance (Liver microsomes) [mL/min/kg]	IC50 [2] [nM]	Structure (SMILES)	further results
78	50	–	CCCNc1nc(NCCc2ccncc2)ncc1-c1nnc(CNCCN(C)C)o1	–
139	20	35	CNc1nc(NCCc2ccncc2)ncc1-c1nnc(C2CC2)o1	–
–	–	373	CCCNc1nc(NCCc2cccs2)ncc1-c1nnc(C)o1	–
43	167	–	CCCNc1nc(NCCc2ccncc2)ncc1-c1nnc(CN2CCOCC2)o1	–
262	1.67	–	CNc1nc(NCCc2ccncc2)ncc1-c1nnc(CN2CCN(C)CC2)o1	–
43	115	–	CCCNc1nc(NCCc2ccncc2)ncc1-c1nnc(CN2C[C@@H](C)N[C@@H](C)C2)o1	–
10000	–	–	N#Cc1cc(CCNc2ncc(-c3nnc(C4CC4)o3)c(Nc3ccccc3)n2)ccn1	–
123	20	63	OCCNc1nc(NCCc2ccncc2)ncc1-c1nnc(C2CC2)o1	–
3.2	–	4.8	Oc1ccc(Nc2nc(NCCc3ccncc3)ncc2-c2nnc(C3CC3)o2)cc1	–
57	50	–	CCCNc1nc(NCCc2ccncc2)ncc1-c1nnc(CN2CCN(CCO)CC2)o1	–
3610	3.33	–	[O-][n+]1ccc(CCNc2ncc(-c3nnc(C4CC4)o3)c(Nc3ccccc3)n2)cc1	–

From ChEMBL document CHEMBL1152250, “Novel and orally active 5-(1,3,4-oxadiazol-2-yl)pyrimidine derivatives as selective FLT3 inhibitors” (Bioorg Med Chem Lett, 2008)
